Screens as filed in PubChem BioAssay.
mIAP activ: mouse IAP activation. muIAP, CDP-Star luminescence, 30 min; stronger effect = higher value; 1 = vehicle-only enzyme signal, 0 = enzyme-free wells. activation factor at 10 µM. 330,000 tested, 0.24% active. AID 2805;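 active = activation factor of at least 2 at 20 µM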
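Assay system: mouse IAP enzyme; Reagent: CDP-Star chemiluminescent phosphatase substrate; Compound: DMSO-dissolved test compounds; Incubation: 30 min, room temperature; Technique: luminescence from enzymatic CDP-Star hydrolysis; Controls: DMSO-only wells and no-enzyme negative control.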
hIAP activ: human IAP activation; AID 2524; activation factor at 10 µM; purified human IAP, CDP-Star luminescence, 30 min; stronger effect = higher value; 1 = vehicle-only enzyme, 0 = enzyme-free background; P09923; 330,000 tested, 0.16% active;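 active = activation factor of the enzyme at least 2-fold when tested at 20 µM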
Target sequence (P09923 whole entry, looked up): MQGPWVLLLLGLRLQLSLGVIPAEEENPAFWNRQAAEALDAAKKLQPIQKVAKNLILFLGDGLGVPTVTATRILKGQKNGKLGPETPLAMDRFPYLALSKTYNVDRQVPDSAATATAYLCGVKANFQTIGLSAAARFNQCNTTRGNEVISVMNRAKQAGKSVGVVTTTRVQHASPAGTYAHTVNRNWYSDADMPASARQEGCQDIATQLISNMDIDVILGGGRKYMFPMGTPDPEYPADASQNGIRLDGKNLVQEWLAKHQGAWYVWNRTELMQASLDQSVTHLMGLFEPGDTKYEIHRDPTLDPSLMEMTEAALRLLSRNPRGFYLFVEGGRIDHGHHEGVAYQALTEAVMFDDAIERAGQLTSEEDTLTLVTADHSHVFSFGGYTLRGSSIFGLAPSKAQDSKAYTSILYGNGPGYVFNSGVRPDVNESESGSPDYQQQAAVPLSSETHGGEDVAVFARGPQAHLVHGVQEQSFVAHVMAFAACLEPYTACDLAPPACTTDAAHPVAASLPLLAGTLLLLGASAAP
mIAP block: mouse IAP inhibition; purified mouse IAP, CDP-Star luminescence, 30 min; inhibition, % at 10 µM; 330,000 tested, 0.2% active; AID 2806;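 active = inhibition of at least 40% at 10 µM in the primary screen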;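 also: plate controls were DMSO with enzyme for no effect and no enzyme wells for full effect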
bIAP act: intestinal alkaline phosphatase (bovine) activation | purified bovine IAP, CDP-star luminescence, 30 min; stronger effect = higher value; fold of DMSO-control signal, blank-subtracted | activation factor at 20 µM | 200,000 tested, 0.17% active | AID 1016;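 active = activation factor of 2 or more at 20 µM, a signal rise over negative controls twice the positive control's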
bIAP inhibitor: intestinal alkaline phosphatase (bovine) inhibition; inhibition, % at 20 µM; AID 1019; 190,000 tested, under 10 active; purified bovine IAP, CDP-star luminescence, 30 min;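 active = over 50% inhibition of intestinal alkaline phosphatase at 20 µM in the single-dose screen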
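Assay system – bovine IAP enzyme · Quantity – bovine IAP at 1/65,000,000 final dilution · Detection – CDP-star luminescence signal · Times – 30 min reaction at room temperature · Also added – CDP-star substrate at 30 µM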
hIAP block: human IAP inhibition. 330,000 tested, 0.12% active. P09923. inhibition, % at 10 µM. purified IAP, CDP-Star luminescence, 30 min;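 active = inhibition reaching a set limit with compound at 10 µM in the primary screen, cut at about 35% in these data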;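 also: plate controls were DMSO wells with enzyme for no effect and no-enzyme buffer wells for full effect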
hIAP act conf: human IAP activation confirmation; activation (%Activity, negative = activation), % at 8.3 µM; 880 tested, 10% active; purified IAP, CDP-Star luminescence, 30 min; stronger effect = lower value; shares compounds with hIAP activ;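 active = at least twofold enzyme activation in any of six single-dose repeats, which the averaged readout prints as negative percent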
* marks the source's active call; other numbers are inactive results. This is a sample that favours compounds with a hit; in the whole collection about 0.79% have one here.

Screening CC(C)(Oc1ccc(Cl)cc1)C(=O)NNC(=O)c1ccc(Br)o1 returned mIAP activ 0.95, hIAP activ 2, mIAP block 5 and hIAP block -100.
For CC(C)OC(=O)c1sc2nc(-c3ccccc3)ccc2c1N the results were mIAP activ 1.2, hIAP activ 1.3, mIAP block -22, bIAP act 1.1, bIAP inhibitor -10 and hIAP block -34.
N#C/C(=C\c1ccc(N2CCCCC2)c([N+](=O)[O-])c1)c1nn(-c2ccccc2)c(N)c1C#N was read as mIAP activ 0.84, hIAP activ 0.81, mIAP block 16, bIAP act 0.9, bIAP inhibitor 12 and hIAP block 19.
COc1ccc(C(=O)N2CCN(C(=O)CC(C)C)CC2)cc1OC was read as mIAP activ 0.96, hIAP activ 1.1, mIAP block 4, bIAP act 1, bIAP inhibitor 0 and hIAP block -8.
Screening CC1CCCN(S(=O)(=O)c2ccc3c(c2)CCN3C(=O)C2CCC2)C1 (stereo unspecified) returned mIAP activ 0.97, hIAP activ 50*, mIAP block 3, bIAP act 1, bIAP inhibitor 0, hIAP block inactive and hIAP act conf 0.
For C=CCNC(=S)NNC(=O)c1ccc(OCCCC)cc1 the results were mIAP activ 0.91, hIAP activ 2.1*, mIAP block 9, bIAP act 0.9, bIAP inhibitor 8, hIAP block -108 and hIAP act conf 2.
`COC(=O)[C@]1(Cc2ccccc2)N[C@H](CN(C)C(=O)Nc2ccc(OC)cc2)[C@@H]2C(=O)N(Cc3ccccc3)C(=O)[C@@H]21` gave mIAP activ 1.1, hIAP activ 1.1, mIAP block -15 and hIAP block -10.
Screening OC1(c2cccs2)CN(c2ccc(Br)cc2)C2=[N+]1CCCS2 (stereo unspecified) returned mIAP activ 0.95, hIAP activ 2.8*, mIAP block 5, hIAP block -180 and hIAP act conf 18.
CCc1ccc(CN2CCC(C(=O)Nc3cccc(-c4nnc(C)s4)c3)CC2)o1 was read as mIAP activ 0.97, hIAP activ 1.2, mIAP block 2 and hIAP block -21.
COc1cccc(NC(=O)CN(C)S(=O)(=O)c2ccc3c(c2)CCC(=O)N3)c1 was read as mIAP activ 1.1, hIAP activ 0.82, mIAP block -10 and hIAP block 18.
C[C@H](CO)N1C[C@H](C)[C@H](CN(C)Cc2ccccc2)Oc2c(NC(=O)Nc3ccc(F)cc3)cccc2C1=O was read as mIAP activ 1.7, hIAP activ 0.96, mIAP block -70 and hIAP block 4.
Screening COc1ccc(NC(=O)CC(NCCc2ccccc2)C(=O)O)c(OC)c1 (stereo unspecified) returned mIAP activ 0.98, hIAP activ 0.97, mIAP block 2, bIAP act 1, bIAP inhibitor 5 and hIAP block 2.
`CCc1ccc(NC(=O)C2CCN(S(=O)(=O)c3c(C)[nH]c(=O)[nH]c3=O)CC2)cc1` gave mIAP activ 1.1, hIAP activ 2.5*, mIAP block -6, bIAP act 1.1, bIAP inhibitor -9, hIAP block -152 and hIAP act conf 4.
For COc1cc2c(cc1OC)[C@H](C)N(C(=S)Nc1ccc(F)cc1)CC2 the results were mIAP activ 1, hIAP activ 2.3*, mIAP block 0, hIAP block -127 and hIAP act conf 3.
For CCOC1=C/C(=C/c2c(N)n3nc(S(=O)(=O)CC)sc3nc2=O)C=CC1=O the results were mIAP activ 0.61, hIAP activ 0.63, mIAP block 39, bIAP act 0.8, bIAP inhibitor 20, hIAP block 37* and hIAP act conf 27.
`CCc1ccc(OCC(=O)Nc2ncn[nH]2)cc1` gave mIAP activ 1, hIAP activ 2.1*, mIAP block -2, bIAP act 1.8, bIAP inhibitor -75, hIAP block -106 and hIAP act conf 1.
For COc1cccc(C2c3c(-c4ccccc4O)n[nH]c3C(=O)N2Cc2ccco2)c1 (stereo unspecified) the results were mIAP activ 0.97, hIAP activ 2.1*, mIAP block 2, hIAP block -110 and hIAP act conf 4.
Screening COc1ccc(S(=O)(=O)Nc2ccccc2-c2nc3ccccc3[nH]c2=O)cc1 returned mIAP activ 1, hIAP activ 1.2, mIAP block -3 and hIAP block -16.
`CCCCC#Cc1cncc(C(=O)N/N=C/c2cccc(OC)c2)c1` gave mIAP activ 0.96, hIAP activ 0.6, mIAP block 4, hIAP block 40* and hIAP act conf -37.
For O=C(N/N=C/c1ccco1)c1cc(-c2ccc(Cl)s2)[nH]n1 the results were mIAP activ 0.96, hIAP activ 2*, mIAP block 4, bIAP act 1.3, bIAP inhibitor -26, hIAP block -101 and hIAP act conf -66.
For COc1ccc(N2CCN(S(=O)(=O)c3ccc(OC)c(C(=O)N4CCOCC4)c3)CC2)cc1 the results were mIAP activ 1.1, hIAP activ 1.1, mIAP block -12 and hIAP block -13.
`Cc1nc(-c2ccc(S(=O)(=O)N3CCCN(CCc4ccccc4)CC3)s2)cs1` gave mIAP activ 0.87, hIAP activ 2.3*, mIAP block 13, hIAP block -127 and hIAP act conf -3.
Screening c1ccc(CSc2ncnc3c2cnn3-c2ccccc2)cc1 returned mIAP activ 0.85, hIAP activ 0.84, mIAP block 15, bIAP act 1, bIAP inhibitor 1 and hIAP block 16.
Screening CCCOc1ccc(C(=O)NNC(=S)NC(C)=O)cc1 returned mIAP activ 0.9, hIAP activ 2.2*, mIAP block 10, bIAP act 1.7, bIAP inhibitor -68, hIAP block -118 and hIAP act conf -13.
For O=C(c1cccs1)N1CCc2ccccc21 the results were mIAP activ 1.1, hIAP activ 2.2*, mIAP block -6, bIAP act 0.9, bIAP inhibitor 7, hIAP block -119 and hIAP act conf 4.
CCNc1nc(NCC)nc(-n2nc(C)cc2C)n1 was read as mIAP activ 0.98, hIAP activ 0.59, mIAP block 2, bIAP act 1, bIAP inhibitor -2, hIAP block 41* and hIAP act conf -8.
CC(C)(C)N/N=C/c1c(O)n(-c2ccc(Cl)cn2)c(=O)c2ccccc12 was read as mIAP activ 1, hIAP activ 2*, mIAP block 0, bIAP act 1.1, bIAP inhibitor -6, hIAP block -103 and hIAP act conf -93*.
Screening O=S(=O)(c1ccccc1)N1CCCC1c1cccs1 (stereo unspecified) returned mIAP activ 0.95, hIAP activ 0.47, mIAP block 5, hIAP block 53* and hIAP act conf -172*.
Screening COc1ccc(C(=O)NNC2=Nc3cccc4cccc2c34)cc1 returned mIAP activ 0.75, hIAP activ 1.3, mIAP block 25, bIAP act 1.2, bIAP inhibitor -19 and hIAP block -34.
